In test [1] the target is T1, Histone deacetylase 8 (Homo sapiens, UniProt Q9BY41).
T1 sequence (Q9BY41 whole entry): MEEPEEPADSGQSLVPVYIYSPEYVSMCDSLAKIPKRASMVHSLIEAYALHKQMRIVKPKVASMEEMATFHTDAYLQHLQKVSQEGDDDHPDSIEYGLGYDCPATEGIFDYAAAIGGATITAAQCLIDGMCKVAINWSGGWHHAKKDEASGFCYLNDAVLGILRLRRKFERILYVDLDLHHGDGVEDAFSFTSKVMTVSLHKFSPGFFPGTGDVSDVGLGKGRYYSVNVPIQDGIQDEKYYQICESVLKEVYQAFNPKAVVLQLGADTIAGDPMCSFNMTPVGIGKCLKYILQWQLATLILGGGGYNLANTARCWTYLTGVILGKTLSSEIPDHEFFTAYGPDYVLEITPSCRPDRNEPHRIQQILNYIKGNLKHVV
Briefly: Inhibition of human recombinant HDAC8 using H2N-Arg-His-Lys(Ac)-Lys(Ac)-AMC as substrate after 90 mins by fluorescence based micro plate assay.

Test [2] deals with T2, Peregrin (Homo sapiens, UniProt P55201).
T2 sequence (P55201 whole entry): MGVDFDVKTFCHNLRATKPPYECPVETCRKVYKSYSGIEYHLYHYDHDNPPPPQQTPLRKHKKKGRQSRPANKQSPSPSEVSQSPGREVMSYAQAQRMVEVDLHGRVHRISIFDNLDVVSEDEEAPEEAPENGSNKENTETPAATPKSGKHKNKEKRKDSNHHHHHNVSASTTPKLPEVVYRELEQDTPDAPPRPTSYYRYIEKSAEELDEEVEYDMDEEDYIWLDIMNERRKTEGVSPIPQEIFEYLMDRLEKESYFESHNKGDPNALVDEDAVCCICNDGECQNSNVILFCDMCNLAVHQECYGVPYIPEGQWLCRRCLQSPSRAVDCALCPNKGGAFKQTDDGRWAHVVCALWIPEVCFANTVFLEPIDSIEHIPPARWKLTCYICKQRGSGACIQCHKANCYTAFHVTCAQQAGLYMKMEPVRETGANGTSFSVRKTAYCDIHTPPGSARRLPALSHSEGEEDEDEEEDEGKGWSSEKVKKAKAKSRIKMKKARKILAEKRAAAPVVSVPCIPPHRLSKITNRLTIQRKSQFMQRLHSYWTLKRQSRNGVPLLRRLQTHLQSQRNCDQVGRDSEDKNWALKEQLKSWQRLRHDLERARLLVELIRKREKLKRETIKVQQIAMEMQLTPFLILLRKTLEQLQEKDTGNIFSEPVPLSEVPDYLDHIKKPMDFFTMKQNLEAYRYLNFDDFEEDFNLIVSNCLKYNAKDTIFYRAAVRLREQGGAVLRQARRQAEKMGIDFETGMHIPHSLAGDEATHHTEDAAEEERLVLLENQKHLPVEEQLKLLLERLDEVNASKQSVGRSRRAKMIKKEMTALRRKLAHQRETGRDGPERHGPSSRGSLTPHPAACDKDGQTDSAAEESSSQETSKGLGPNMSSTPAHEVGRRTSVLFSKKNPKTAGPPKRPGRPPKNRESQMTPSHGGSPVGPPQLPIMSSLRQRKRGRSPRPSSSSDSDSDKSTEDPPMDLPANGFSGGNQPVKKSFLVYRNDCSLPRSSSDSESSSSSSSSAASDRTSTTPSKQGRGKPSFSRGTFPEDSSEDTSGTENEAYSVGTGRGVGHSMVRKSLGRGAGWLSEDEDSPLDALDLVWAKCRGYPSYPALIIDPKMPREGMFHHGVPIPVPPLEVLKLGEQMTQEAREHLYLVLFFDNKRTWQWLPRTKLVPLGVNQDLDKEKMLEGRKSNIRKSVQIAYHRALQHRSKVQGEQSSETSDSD
In words: Binding affinity to BRPF1 (unknown origin) by Isothermal titration calorimetry. The note with it: read-out: Kd. The method in brief: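 Isothermal titration calorimetry with recombinant BRPF1 (200–400 μM) in the injection syringe titrated into ligand (20–40 μM) in the sample cell. Kd was fitted from the titrations and reported with its P99 interval.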
A general note: Isothermal titration calorimetry measures the heat released or taken up as one component is titrated into another.

For test [3], the system named is HL-60. Briefly: Antiproliferative activity against human HL60 assessed as reduction in cell growth at 4 uM by CellTiter-non radioactive cell proliferation assay. Type of test: functional. The method in brief: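 HL60 cells plated at 5000 per well and given inhibitor or DMSO vehicle immediately. Compounds diluted from 200x DMSO stocks; three replicates per concentration. Growth read by CellTiter 96 Aqueous (MTS) assay. GI50 is the concentration cutting metabolically active cells by 50% versus DMSO control, taken from absorbance against log concentration.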

For orientation: IC50 means the point on the concentration scale where inhibition reaches its midpoint. The term Kd denotes a measure of binding affinity in units of concentration. Usually inhibition stands for the drop in the measured response relative to a control, in per cent. For the compound `COc1ccc(C(=O)NO)cc1S(=O)(=O)Nc1ccc2c(c1)cc(C)c(=O)n2C`, the concentration for half-maximal inhibition (IC50) in test [1] was found to be 443 nM. Further, the Kd in test [2] amounted to 67 nM. In addition, the inhibition at 4 µM in test [3] was 25%.

The record behind these values is ChEMBL document CHEMBL4765345, “Design, synthesis, and biological evaluation of dual targeting inhibitors of histone deacetylase 6/8 and bromodomain BRPF1” (Eur J Med Chem, 2020).
